Experimental data as given in article PMC4415995 (Advances in Therapy, 2015).
Marks after values point to notes of the source that are not given here.

Test system: Japanese patients with T2DM
Experiment: Plasma glucose concentrations, 7-day once-daily dosing
Format: in vivo, human
Method in brief: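 Plasma glucose was measured by a glucose dehydrogenase enzymatic UV method. Sampling was pre-breakfast/pre-dose and 0.5–24 h after breakfast on Day −1, after dosing on Days 1 and 7, and pre-breakfast on Days 11 and 14. Standardized ~600 kcal meals were given, with lunch and dinner at 4 and 12 h. AUC, Cmax and tmax were non-compartmental. MPG was the mean of the 0, 2, 4, 6, 12, 14 and 16 h values. LS mean difference vs placebo with 95% CI.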

CCOc1ccc(Cc2cc([C@@H]3S[C@H](CO)[C@@H](O)[C@H](O)[C@H]3O)c(OC)cc2C)cc1 [Luseogliflozin, (1S)-1,5-anhydro-1-[5-(4-ethoxybenzyl)-2-methoxy-4-methylphenyl]-1-thio-D-glucitol]
FPG (24 h after dose) (0.5 mg OD, Day 1): 156 ± 23 mg/dL | FPG (24 h after dose) LS mean difference vs placebo (95% CI) (0.5 mg OD, Day 1): −7.15 (−16.0, 1.71) mg/dL | MPG0–16h (0.5 mg OD, Day 1): 224 ± 38.8 mg/dL | MPG0–16h LS mean difference vs placebo (95% CI) (0.5 mg OD, Day 1): −6.39 (−16.6, 3.79) mg/dL | Plasma glucose AUC0–4h (after breakfast) (0.5 mg OD, Day 1): 946 ± 175 mg·h/dL | Plasma glucose AUC0–4h (after breakfast) LS mean difference vs placebo (95% CI) (0.5 mg OD, Day 1): 29.4 (−25.0, 83.8) mg h/dL | Plasma glucose AUC4–8h (after lunch) (0.5 mg OD, Day 1): 915 ± 207 mg·h/dL | Plasma glucose AUC4–8h (after lunch) LS mean difference vs placebo (95% CI) (0.5 mg OD, Day 1): −111 (−191, −31.1)* mg h/dL | Plasma glucose AUC12–16h (after dinner) (0.5 mg OD, Day 1): 989 ± 114 mg·h/dL | Plasma glucose AUC12–16h (after dinner) LS mean difference vs placebo (95% CI) (0.5 mg OD, Day 1): −16.3 (−69.6, 37.0) mg h/dL | Plasma glucose C max0–4h (after breakfast) (0.5 mg OD, Day 1): 278 ± 53.0 mg/dL | Plasma glucose C max4–8h (after lunch) (0.5 mg OD, Day 1): 259 ± 52.3 mg/dL | Plasma glucose C max4–8h (after lunch) LS mean difference vs placebo (95% CI) (0.5 mg OD, Day 1): −43.5 (−68.5, −18.5)* mg/dL | Plasma glucose C max12–16h (after dinner) (0.5 mg OD, Day 1): 286 ± 32.5 mg/dL | Plasma glucose C max12–16h (after dinner) LS mean difference vs placebo (95% CI) (0.5 mg OD, Day 1): −16.0 (−35.0, 3.05) mg/dL | FPG (24 h after dose) (0.5 mg OD, Day 7): 145 ± 18 mg/dL | FPG (24 h after dose) LS mean difference vs placebo (95% CI) (0.5 mg OD, Day 7): −18.4 (−31.1, −5.75)* mg/dL | MPG0–16h (0.5 mg OD, Day 7): 204 ± 35.3 mg/dL | MPG0–16h LS mean difference vs placebo (95% CI) (0.5 mg OD, Day 7): −25.0 (−42.2, −7.90)* mg/dL | Plasma glucose AUC0–4h (after breakfast) (0.5 mg OD, Day 7): 810 ± 156 mg·h/dL | Plasma glucose AUC0–4h (after breakfast) LS mean difference vs placebo (95% CI) (0.5 mg OD, Day 7): −108 (−186, −29.3)* mg h/dL | Plasma glucose AUC4–8h (after lunch) (0.5 mg OD, Day 7): 887 ± 209 mg·h/dL | Plasma glucose AUC4–8h (after lunch) LS mean difference vs placebo (95% CI) (0.5 mg OD, Day 7): −165 (−267, −64.2)* mg h/dL | Plasma glucose AUC12–16h (after dinner) (0.5 mg OD, Day 7): 924 ± 108 mg·h/dL | Plasma glucose AUC12–16h (after dinner) LS mean difference vs placebo (95% CI) (0.5 mg OD, Day 7): −44.7 (−122, 32.2) mg h/dL | Plasma glucose C max0–4h (after breakfast) (0.5 mg OD, Day 7): 243 ± 42.1 mg/dL | Plasma glucose C max4–8h (after lunch) (0.5 mg OD, Day 7): 256 ± 61.7 mg/dL | Plasma glucose C max4–8h (after lunch) LS mean difference vs placebo (95% CI) (0.5 mg OD, Day 7): −46.2 (−76.1, −16.3)* mg/dL | Plasma glucose C max12–16h (after dinner) (0.5 mg OD, Day 7): 274 ± 34.6 mg/dL | Plasma glucose C max12–16h (after dinner) LS mean difference vs placebo (95% CI) (0.5 mg OD, Day 7): −9.79 (−35.5, 15.9) mg/dL | FPG (24 h after dose) (1 mg OD, Day 1): 146 ± 25 mg/dL | FPG (24 h after dose) LS mean difference vs placebo (95% CI) (1 mg OD, Day 1): −7.90 (−16.6, 0.795) mg/dL | MPG0–16h (1 mg OD, Day 1): 188 ± 30.0 mg/dL | MPG0–16h LS mean difference vs placebo (95% CI) (1 mg OD, Day 1): −18.4 (−28.3, −8.55)* mg/dL | Plasma glucose AUC0–4h (after breakfast) (1 mg OD, Day 1): 812 ± 158 mg·h/dL | Plasma glucose AUC0–4h (after breakfast) LS mean difference vs placebo (95% CI) (1 mg OD, Day 1): −48.9 (−102, 4.37) mg h/dL | Plasma glucose AUC4–8h (after lunch) (1 mg OD, Day 1): 766 ± 131 mg·h/dL | Plasma glucose AUC4–8h (after lunch) LS mean difference vs placebo (95% CI) (1 mg OD, Day 1): −89.1 (−166, −11.9)* mg h/dL | Plasma glucose AUC12–16h (after dinner) (1 mg OD, Day 1): 851 ± 117 mg·h/dL | Plasma glucose AUC12–16h (after dinner) LS mean difference vs placebo (95% CI) (1 mg OD, Day 1): −91.4 (−142, −40.8)* mg h/dL | Plasma glucose C max0–4h (after breakfast) (1 mg OD, Day 1): 255 ± 44.1 mg/dL | Plasma glucose C max4–8h (after lunch) (1 mg OD, Day 1): 223 ± 33.7 mg/dL | Plasma glucose C max4–8h (after lunch) LS mean difference vs placebo (95% CI) (1 mg OD, Day 1): −30.5 (−54.1, −7.02)* mg/dL | Plasma glucose C max12–16h (after dinner) (1 mg OD, Day 1): 255 ± 37.3 mg/dL | Plasma glucose C max12–16h (after dinner) LS mean difference vs placebo (95% CI) (1 mg OD, Day 1): −31.3 (−49.4, −13.3)* mg/dL | FPG (24 h after dose) (1 mg OD, Day 7): 139 ± 14 mg/dL | FPG (24 h after dose) LS mean difference vs placebo (95% CI) (1 mg OD, Day 7): −18.1 (−30.5, −5.62)* mg/dL | MPG0–16h (1 mg OD, Day 7): 184 ± 24.0 mg/dL | MPG0–16h LS mean difference vs placebo (95% CI) (1 mg OD, Day 7): −27.5 (−44.1, −10.8)* mg/dL | Plasma glucose AUC0–4h (after breakfast) (1 mg OD, Day 7): 780 ± 116 mg·h/dL | Plasma glucose AUC0–4h (after breakfast) LS mean difference vs placebo (95% CI) (1 mg OD, Day 7): −96.7 (−173, −20.0)* mg h/dL | Plasma glucose AUC4–8h (after lunch) (1 mg OD, Day 7): 787 ± 126 mg·h/dL | Plasma glucose AUC4–8h (after lunch) LS mean difference vs placebo (95% CI) (1 mg OD, Day 7): −138 (−236, −40.8)* mg h/dL | Plasma glucose AUC12–16h (after dinner) (1 mg OD, Day 7): 824 ± 125 mg·h/dL | Plasma glucose AUC12–16h (after dinner) LS mean difference vs placebo (95% CI) (1 mg OD, Day 7): −96.2 (−169, −23.2)* mg h/dL | Plasma glucose C max0–4h (after breakfast) (1 mg OD, Day 7): 240 ± 31.3 mg/dL | Plasma glucose C max4–8h (after lunch) (1 mg OD, Day 7): 229 ± 33.7 mg/dL | Plasma glucose C max4–8h (after lunch) LS mean difference vs placebo (95% CI) (1 mg OD, Day 7): −34.7 (−62.8, −6.53)* mg/dL | Plasma glucose C max12–16h (after dinner) (1 mg OD, Day 7): 242 ± 41.3 mg/dL | Plasma glucose C max12–16h (after dinner) LS mean difference vs placebo (95% CI) (1 mg OD, Day 7): −29.4 (−53.8, −5.06)* mg/dL
